The values that follow come from the array DNA melting data of Ke et al. (doi:10.1101/2024.01.08.574731).

The nature of series [1]: folding enthalpy; higher = less favourable; fluorescence melt of hairpins on a sequencing array, two-state fit. The following applies: sodium 0.088 M. The method in brief: (§1)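 Bootstrapped two-state fits yielded melting temperature and folding enthalpy for library hairpins. Cy3 fluorescence, with annealed Cy3 and quencher oligos, was imaged on a sequenced MiSeq flow cell in 50 mM Na-HEPES pH 8.0, 25 mM NaCl in 2.5 °C steps up to 60 °C, and normalised to pre-quench Cy3 and to control constructs. Four replicates were combined by inverse variance, and fitted temperatures were raised by 9.35 °C to match UV melts.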

Series [2] in a line: melting temperature; fluorescence melt of hairpins on a sequencing array, two-state fit, raised by 9.35 °C to match UV melts. The following applies: sodium 0.088 M. The method in brief: as §1

As to GATCCCCCCGGGGATC ((((((....)))))), in series [1], the folding enthalpy was -39.7 kcal/mol. Also, the Tm in series [2] came out at 65.9 °C.

Turning to GATCCCCCGGGGGATC ((((((....)))))), the folding enthalpy in series [1] was -41.4 kcal/mol. Also, the Tm in series [2] amounted to 66 °C.

With GATCCCCGAGGGGATC ((((((....)))))), the folding enthalpy in series [1] was -37.2 kcal/mol. The Tm in series [2] turned out to be 68.5 °C.

Consider GATCCCCGCGGGGATC ((((((....)))))), for which the folding enthalpy in series [1] was -38.8 kcal/mol. Besides, in series [2], the Tm is 67.4 °C.

Regarding GATCCCCGGGGGGATC ((((((....)))))), the folding enthalpy in series [1] is -29.9 kcal/mol. Moreover, the Tm in series [2] was determined as 66.6 °C.

Turning to GATCCCCGTGGGATC ((((((...)))))), the folding enthalpy in series [1] was -27.8 kcal/mol. In addition, the Tm in series [2] amounted to 65.2 °C.

As to GATCCCCTAGGGATC ((((((...)))))), the folding enthalpy in series [1] was -38.4 kcal/mol. In addition, the Tm in series [2] is 64.4 °C.

Take GATCCCCTGAGGGATC ((((((....)))))): in series [1], the folding enthalpy was -31.8 kcal/mol. Also, the Tm in series [2] stood at 61.9 °C.

Turning to GATCCCCTTAGGGATC ((((((....)))))), the folding enthalpy in series [1] was -45 kcal/mol. Besides, in series [2], the Tm came to 63.2 °C.

Regarding GATCCCCTTCGGGATC ((((((....)))))), the folding enthalpy in series [1] is -39.9 kcal/mol. The Tm in series [2] stood at 58.7 °C.

On to GATCCCCTTTGGGATC ((((((....)))))), for which the folding enthalpy in series [1] is -33.9 kcal/mol. Moreover, the Tm in series [2] was 61 °C.

Take GATCCCGAAAGGGGATC ((((((....))).))): the folding enthalpy in series [1] is -31.4 kcal/mol. Also, the Tm in series [2] is 57.8 °C.

Take GATCCCGAAAGGGTCATC ((((((....)))..))): the folding enthalpy in series [1] is -12.1 kcal/mol. Further, the Tm in series [2] is 42.8 °C.

As to GATCCCGAAAGGGTGATC ((((((....)))..))), the folding enthalpy in series [1] was -16.1 kcal/mol. Besides, in series [2], the Tm was 39.8 °C.

With GATCCCGAAGGGGATC ((((((....)))))), the folding enthalpy in series [1] was -19.7 kcal/mol. Further, the Tm in series [2] came out at 65.5 °C.

As for GATCCCGAGCGGGATC ((((((....)))))), in series [1], the folding enthalpy is -40.5 kcal/mol. Further, the Tm in series [2] is 61.6 °C.

In the case of GATCCCGAGTGGGATC ((((((....)))))), in series [1], the folding enthalpy is -33.7 kcal/mol. Moreover, in series [2], the Tm amounted to 61.1 °C.

In the case of GATCCCGATCGGGATC ((((((....)))))), the folding enthalpy in series [1] is -50.5 kcal/mol. For the same sequence, in series [2], the Tm is 62.3 °C.

In the case of GATCCCGATGGGATC ((((((...)))))), the folding enthalpy in series [1] was -36.5 kcal/mol. The Tm in series [2] worked out at 61.3 °C.

In the case of GATCCCGCCGGGGATC ((((((....)))))), the folding enthalpy in series [1] is -37.7 kcal/mol. Moreover, in series [2], the Tm turned out to be 63.1 °C.

GATCCCGGAAACGGGACC (.(((((....))))).): the folding enthalpy in series [1] is -11 kcal/mol. Moreover, the Tm in series [2] was 46.7 °C.

For the sequence GATCCCGGTGGGGATC ((((((....)))))), in series [1], the folding enthalpy was -40.2 kcal/mol. Moreover, the Tm in series [2] was 59.3 °C.

Regarding GATCCCGTAGGGGATC ((((((....)))))), the folding enthalpy in series [1] was -23.4 kcal/mol. Besides, the Tm in series [2] was determined as 62.9 °C.

Consider GATCCCGTGTGGGATC ((((((....)))))), for which, in series [1], the folding enthalpy was -33.9 kcal/mol. Besides, the Tm in series [2] was determined as 63.9 °C.

Take GATCCCGTTGGGGATC ((((((....)))))): the folding enthalpy in series [1] was -42.4 kcal/mol. In addition, in series [2], the Tm turned out to be 64.7 °C.

For GATCCCTAAGGGATC ((((((...)))))), in series [1], the folding enthalpy is -38.4 kcal/mol. Further, the Tm in series [2] came to 60.2 °C.

Take GATCCCTACGGGGATC ((((((....)))))): the folding enthalpy in series [1] is -39.4 kcal/mol. The Tm in series [2] was 62.1 °C.

For GATCCCTATCGGGATC ((((((....)))))), the folding enthalpy in series [1] was -38 kcal/mol. In addition, in series [2], the Tm was determined as 60.2 °C.

Turning to GATCCCTATGGGATC ((((((...)))))), in series [1], the folding enthalpy was -36.1 kcal/mol. In addition, the Tm in series [2] came out at 64.8 °C.

Regarding GATCCCTCAGGGGATC ((((((....)))))), the folding enthalpy in series [1] is -34.6 kcal/mol. Also, the Tm in series [2] came out at 60.6 °C.

GATCCCTCATGGGATC ((((((....)))))): the folding enthalpy in series [1] is -37 kcal/mol. Moreover, the Tm in series [2] worked out at 62.6 °C.

Take GATCCCTCCAGGGATC ((((((....)))))): in series [1], the folding enthalpy is -39.1 kcal/mol. Besides, in series [2], the Tm was found to be 63.9 °C.

As for GATCCCTCCGGGGATC ((((((....)))))), the folding enthalpy in series [1] was -31.3 kcal/mol. The Tm in series [2] came out at 65.3 °C.

Consider GATCCCTCCTGGGATC ((((((....)))))), for which, in series [1], the folding enthalpy was -37 kcal/mol. In addition, the Tm in series [2] amounted to 61 °C.

As for GATCCCTCGAGGGATC ((((((....)))))), the folding enthalpy in series [1] was -41.7 kcal/mol. The Tm in series [2] is 62 °C.

As to GATCCCTCGGGGATC ((((((...)))))), the folding enthalpy in series [1] was -34.5 kcal/mol. Besides, the Tm in series [2] is 62.9 °C.

In the case of GATCCCTGAGGGGATC ((((((....)))))), in series [1], the folding enthalpy was -39.4 kcal/mol. Moreover, in series [2], the Tm was found to be 63 °C.

Consider GATCCCTGATGGGATC ((((((....)))))), for which the folding enthalpy in series [1] is -41.1 kcal/mol. In addition, in series [2], the Tm stood at 59.8 °C.
